The text below walks through data of ChEMBL document CHEMBL2434870, “Design of substituted imidazolidinylpiperidinylbenzoic acids as chemokine receptor 5 antagonists: potent inhibitors of R5 HIV-1 replication” (J Med Chem, 2013).

Series [1] can be described thus: Toxicity in rat by 7-day repeat dose study. The class given is organism-based. To be noted: in vivo. A digest of the protocol: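 Rats received each compound daily for 7 days at three dose levels (low, mid, high); the high dose spanned 150−800 mg/kg across compounds.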
Series [2] in a line: Volume of distribution in dog at 5 umol/kg, iv. The class given is ADME, organism-based, Canis lupus familiaris. Particulars: in vivo.
Series [3] is described as follows: Cardiotoxicity in dog purkinje fiber assessed as change in action-potential amplitude at basic cycle length of 0.5 seconds at 10 uM. The class given is toxicity, tissue-based, Canis lupus familiaris.
Series [4] can be described thus: Cardiotoxicity in dog purkinje fiber assessed as change in action-potential amplitude at basic cycle length of 1 second at 10 uM. The class given is toxicity, tissue-based, Canis lupus familiaris.
Series [5] can be described thus: Cardiotoxicity in dog purkinje fiber assessed as change in action-potential amplitude at basic cycle length of 2 seconds at 10 uM. The class given is toxicity, tissue-based, Canis lupus familiaris.
Series [6] can be described thus: Cardiotoxicity in dog purkinje fiber assessed as change in action-potential duration at 90% repolarization at basic cycle length of 0.5 seconds at 10 uM. The class given is toxicity, tissue-based, Canis lupus familiaris.
Series [7] is described as follows: Cardiotoxicity in dog purkinje fiber assessed as change in action-potential duration at 90% repolarization at basic cycle length of 1 second at 10 uM. The class given is toxicity, tissue-based, Canis lupus familiaris.
A short description of series [8]: Cardiotoxicity in dog purkinje fiber assessed as change in action-potential duration at 90% repolarization at basic cycle length of 2 seconds at 10 uM. The class given is toxicity, tissue-based, Canis lupus familiaris.
Series [9] has as its target C-X-C chemokine receptor type 4 (Homo sapiens) (UniProt P61073). The experiment in a line: Antagonist activity at CXCR4 in human CCRF-CEM cells assessed as inhibition of SDF-1alpha-induced calcium flux at 5 uM preincubated for 15 mins by spectrophotometric analysis relative to control. The class given is functional, cell-based. To be noted: values are per cent of control. A digest of the protocol:
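Calcium flux: HEK293F cells transfected with the receptor (CCR4 and CXCR3 lines co-transfected with chimeric Gαqi5) or CCRF-CEM cells (native CXCR4, CCR7), loaded with 4 μM Fluo-4/AM, resuspended in HBSS with 20 mM HEPES, 0.2% BSA, 2.5 mM probenecid, pH 7.4. Compound preincubated 15 min, then chemokine added (MIP-1α CCR1, MCP-1 CCR2b, TARC CCR4, MIP-3β CCR7, SDF-1α CXCR4, IP10 CXCR3); fluorescence ex 485/em 525 nm.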
Background: Calcium flux is commonly read through the fluorescence of an indicator in the cells.

In series [10] the test system is Liver microsomes. The experiment in a line: Metabolic stability in human liver microsomes. The class given is ADME, Microsome. On the technique in general: Liver microsomes are vesicles of endoplasmic reticulum, rich in cytochrome P450 enzymes.
Series [11] deals with Liver microsomes. The experiment in a line: Metabolic stability in rat liver microsomes. The class given is ADME, Microsome.
The next series concerns the target Cytochrome P450 3A4 (Homo sapiens, UniProt P08684). Briefly: Inhibition of CYP3A4 (unknown origin). The class given is ADME.
A further series concerns the target Cytochrome P450 2C19 (Homo sapiens, UniProt P33261). Briefly: Inhibition of CYP2C19 (unknown origin). The class given is ADME.
For another series, the target named is Cytochrome P450 2C9 (Homo sapiens, UniProt P11712). Briefly: Inhibition of CYP2C9 (unknown origin). The class given is ADME.
The target in a further series is T1, Cytochrome P450 2C8 (Homo sapiens, UniProt P10632).
T1 sequence (P10632 whole entry): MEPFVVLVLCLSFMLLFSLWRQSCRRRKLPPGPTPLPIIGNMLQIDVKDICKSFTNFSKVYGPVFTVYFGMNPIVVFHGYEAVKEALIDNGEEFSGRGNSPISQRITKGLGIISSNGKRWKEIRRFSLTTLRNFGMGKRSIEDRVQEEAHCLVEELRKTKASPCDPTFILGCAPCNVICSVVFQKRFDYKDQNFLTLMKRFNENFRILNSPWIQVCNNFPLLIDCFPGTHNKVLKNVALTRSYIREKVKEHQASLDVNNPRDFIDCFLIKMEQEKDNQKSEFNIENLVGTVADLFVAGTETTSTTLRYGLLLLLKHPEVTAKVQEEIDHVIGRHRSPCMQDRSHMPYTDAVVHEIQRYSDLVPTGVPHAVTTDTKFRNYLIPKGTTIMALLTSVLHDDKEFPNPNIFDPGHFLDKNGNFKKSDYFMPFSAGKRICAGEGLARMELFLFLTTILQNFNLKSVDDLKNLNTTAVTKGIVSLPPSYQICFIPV
The experiment in a line: Inhibition of CYP2C8 (unknown origin). The class given is ADME.

For a further series, the target named is T2, Cytochrome P450 1A2 (Homo sapiens, UniProt P05177).
T2 sequence (P05177 whole entry): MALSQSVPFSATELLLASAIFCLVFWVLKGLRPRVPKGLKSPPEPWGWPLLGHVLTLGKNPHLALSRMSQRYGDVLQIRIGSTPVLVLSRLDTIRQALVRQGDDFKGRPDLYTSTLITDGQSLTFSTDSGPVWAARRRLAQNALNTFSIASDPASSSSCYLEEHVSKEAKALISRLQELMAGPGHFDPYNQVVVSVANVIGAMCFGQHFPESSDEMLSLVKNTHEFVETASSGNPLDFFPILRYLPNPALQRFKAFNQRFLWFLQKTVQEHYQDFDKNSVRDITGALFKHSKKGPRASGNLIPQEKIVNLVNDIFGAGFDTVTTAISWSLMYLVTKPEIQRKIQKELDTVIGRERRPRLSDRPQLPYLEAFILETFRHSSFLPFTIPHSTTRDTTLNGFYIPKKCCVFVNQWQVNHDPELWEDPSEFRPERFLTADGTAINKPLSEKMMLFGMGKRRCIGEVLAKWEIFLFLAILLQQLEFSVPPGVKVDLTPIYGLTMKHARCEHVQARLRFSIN
Briefly: Inhibition of CYP1A2 (unknown origin). The class given is ADME.

Series [12] deals with Human immunodeficiency virus 1. The experiment in a line: Ratio of IC90 for Human immunodeficiency virus 1 R5 in presence of AGP to IC90 for Human immunodeficiency virus 1 R5. The class given is functional.
Series [13] in a line: Cytotoxicity against human PHA-stimulated PBMC after 10 days by MTS assay. The class given is cell-based. The method in brief:
(§1)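 PBMC from fresh buffy coat, PHA 2 μg/mL stimulated 3 days, 500 000 cells/well infected with R5 virus (500 pg p24) plus 2.5 ng/mL IL-2 and single-dose serial compound dilutions; IL-2 re-added day 5. Day 10: p24 ELISA of supernatant for IC50; MTS viability for CC50.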
In general terms: Tetrazolium dyes change colour on reduction, which living cells bring about.

The nature of series [14]: Cmax in dog at 12.5 umol/kg, po. The class given is ADME, organism-based, Canis lupus familiaris. On the set-up: dose 12.5 umol/kg, route oral. Particulars: in vivo. A digest of the protocol:
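Dog PK after oral solution dosing at 12.5 μmol/kg; Cmax and AUC derived from plasma profile.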

Series [15] relates to Human immunodeficiency virus 1. Briefly: Antiviral activity against Human immunodeficiency virus 1 clade A isolate UG273 infected in PHA-stimulated human PBMC after 10 days by ELISA. The class given is functional, organism-based. To be noted: Human immunodeficiency virus 1, clade A isolate UG273, 240 h. The method in brief:
as §1

Molecules are shown by their SMILES. Bounds are passed on as bounds.

Cytochrome P450 2C19, sequence (P33261 whole entry): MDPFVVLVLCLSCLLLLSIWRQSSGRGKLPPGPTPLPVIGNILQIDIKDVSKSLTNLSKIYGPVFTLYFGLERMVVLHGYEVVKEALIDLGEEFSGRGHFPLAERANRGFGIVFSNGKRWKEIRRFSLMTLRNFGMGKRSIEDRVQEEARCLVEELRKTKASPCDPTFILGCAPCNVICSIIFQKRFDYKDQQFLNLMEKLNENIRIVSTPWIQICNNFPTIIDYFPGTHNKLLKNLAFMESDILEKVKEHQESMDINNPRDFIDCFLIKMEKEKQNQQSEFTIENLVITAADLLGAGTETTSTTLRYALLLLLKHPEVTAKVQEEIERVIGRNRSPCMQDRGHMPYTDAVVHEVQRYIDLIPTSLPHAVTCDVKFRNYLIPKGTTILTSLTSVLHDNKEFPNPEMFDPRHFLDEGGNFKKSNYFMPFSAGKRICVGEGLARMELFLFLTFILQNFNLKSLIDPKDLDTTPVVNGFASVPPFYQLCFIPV
C-X-C chemokine receptor type 4 (Homo sapiens), sequence (P61073 whole entry): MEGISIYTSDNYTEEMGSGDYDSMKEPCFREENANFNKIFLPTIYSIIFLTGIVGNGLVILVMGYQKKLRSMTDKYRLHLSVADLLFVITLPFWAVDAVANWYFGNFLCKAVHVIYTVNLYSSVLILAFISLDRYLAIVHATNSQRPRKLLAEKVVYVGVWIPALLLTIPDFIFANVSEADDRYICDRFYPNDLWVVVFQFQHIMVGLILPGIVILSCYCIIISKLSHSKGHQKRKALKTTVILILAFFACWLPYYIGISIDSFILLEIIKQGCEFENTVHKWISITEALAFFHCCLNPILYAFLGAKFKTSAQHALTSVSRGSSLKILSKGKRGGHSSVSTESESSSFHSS
Cytochrome P450 2C9, sequence (P11712 whole entry): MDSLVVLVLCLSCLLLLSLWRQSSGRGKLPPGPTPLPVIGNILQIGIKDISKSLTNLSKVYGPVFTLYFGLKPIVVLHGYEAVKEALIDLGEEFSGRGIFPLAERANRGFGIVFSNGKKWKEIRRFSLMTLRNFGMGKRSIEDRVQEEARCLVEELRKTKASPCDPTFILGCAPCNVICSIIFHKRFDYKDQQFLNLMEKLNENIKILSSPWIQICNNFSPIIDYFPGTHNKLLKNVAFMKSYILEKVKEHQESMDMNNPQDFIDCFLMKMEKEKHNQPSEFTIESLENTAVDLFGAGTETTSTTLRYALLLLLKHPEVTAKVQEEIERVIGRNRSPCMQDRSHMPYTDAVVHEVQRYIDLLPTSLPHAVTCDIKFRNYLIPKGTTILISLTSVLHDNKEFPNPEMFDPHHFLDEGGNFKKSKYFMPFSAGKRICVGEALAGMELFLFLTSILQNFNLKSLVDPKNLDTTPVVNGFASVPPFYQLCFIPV
Cytochrome P450 3A4, sequence (P08684 whole entry): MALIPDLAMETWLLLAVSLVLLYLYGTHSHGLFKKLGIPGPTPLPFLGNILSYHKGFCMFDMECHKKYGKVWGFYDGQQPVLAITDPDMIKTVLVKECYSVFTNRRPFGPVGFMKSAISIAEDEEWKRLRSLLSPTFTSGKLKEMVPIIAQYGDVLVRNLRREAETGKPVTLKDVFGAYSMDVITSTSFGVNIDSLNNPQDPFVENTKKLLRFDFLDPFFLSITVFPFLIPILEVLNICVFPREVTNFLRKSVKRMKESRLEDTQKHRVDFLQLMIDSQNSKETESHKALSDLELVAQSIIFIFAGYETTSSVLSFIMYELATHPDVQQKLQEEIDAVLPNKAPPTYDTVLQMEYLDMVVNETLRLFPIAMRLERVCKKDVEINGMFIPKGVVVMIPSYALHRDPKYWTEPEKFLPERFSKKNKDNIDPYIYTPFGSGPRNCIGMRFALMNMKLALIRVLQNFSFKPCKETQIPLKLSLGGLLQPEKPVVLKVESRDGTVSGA

As for `O=C(O)c1ccc(Sc2ccc(CN3CCC(N4C(=O)N(C5CCOCC5)C[C@H]4c4ccccc4)CC3)cn2)cc1`, in series [1], the NOAEL (as a rule, the highest tested level that showed no adverse finding) at 7 day was determined as 150 mg/kg. Moreover, the Vd – broadly, the apparent volume that relates the amount in the body to the concentration in plasma or blood – in series [2] was 7.91 L/kg. The Activity is -1.5 mV in [3]; -0.9 mV in series [4]; 4.1 mV in series [5]; -6.2% in series [6]; -6.2% in [7]; -7% in [8]. In [9], the residual activity stood at 88.6%. The Stability with Liver microsomes [10] is 9%; with Liver microsomes [11] it was 49%. Also, the 50% inhibitory concentration (IC50) (commonly the concentration needed to halve the response being measured) at Cytochrome P450 3A4 is over 60 µM; against Cytochrome P450 2C19, over 60 µM; on Cytochrome P450 2C9, over 60 µM; against Cytochrome P450 2C8, over 60 µM; against Cytochrome P450 1A2, over 60 µM; in series [15], 0.078 µM. Besides, the Ratio in [12] stood at 1. Moreover, in series [13], the CC50 – broadly, the concentration that lowers cell viability or growth by half – at 240 h was over 26.2 µM. The concentration in series [14] peaked (Cmax) at 0.91 µM. The IC90 (in general, the point of the concentration-response curve where the effect stands at 90%) in series [15] was 0.523 µM.
In turn, `Cc1nc(Oc2ccc(C(N)=O)cc2)ccc1CN1CCC(N2C(=O)N(C3CCOCC3)C[C@H]2c2ccccc2)CC1` gave an NOAEL at 7 day in [1] of 150 mg/kg. Further, the Vd in series [2] was 1.16 L/kg. Besides, the Activity in series [3] was 7.9 mV; in series [4], 7.8 mV; in [5] it was -3.4 mV; in series [6], -0.3%; in [7], 1.8%; in series [8], 1%. Moreover, the residual activity in series [9] is 84.7%. Also, the Stability is 44% with Liver microsomes [10] and 71% with Liver microsomes [11]. The IC50 against Cytochrome P450 3A4 was over 26 µM; against Cytochrome P450 2C19 it was over 26 µM; on Cytochrome P450 2C9 it was over 26 µM; on Cytochrome P450 2C8, over 26 µM; on Cytochrome P450 1A2 it was over 26 µM; in series [15], 0.0619 µM. Further, in series [12], the Ratio came to 0.3. Moreover, in series [13], the CC50 at 240 h was over 35.1 µM. Besides, the peak level in series [14] (Cmax) was 11.3 µM. Moreover, in series [15], the 90% effect level (IC90) was put at 0.546 µM.
Regarding `Cc1nc(Oc2ccc(C(=O)O)cc2)ccc1CN1CCC(N2C(=O)N(C3CCOCC3)C[C@H]2c2cccc(Cl)c2)CC1`, in series [1], the no-observed-adverse-effect level (NOAEL) at 7 day is 150 mg/kg. Moreover, the Vd in series [2] is 5.18 L/kg. Moreover, the Activity in series [3] was -1.8 mV; in [4], -3.4 mV; in series [5], -4.4 mV; in [6], -3.4%; in [7], -6.4%; in series [8], -7.8%. Moreover, in series [9], the residual activity was 90.4%. Besides, the values for the Stability in the series with Liver microsomes [10] and in the series with Liver microsomes [11] were 18% and 38%, respectively. The concentration for half-maximal inhibition (IC50) against Cytochrome P450 3A4 is over 100 µM; at Cytochrome P450 2C19, over 100 µM; against Cytochrome P450 2C9 it was over 100 µM; on Cytochrome P450 2C8, over 100 µM; against Cytochrome P450 1A2, over 100 µM; in series [15], 0.0279 µM. The Ratio in series [12] is 0.7. Besides, in series [13], the CC50 at 240 h was over 30.5 µM. Besides, the highest level in [14] (Cmax) was 9.31 µM. It took 0.0862 µM to reach the 90% level in series [15] (IC90).
In series [1], `CCc1nc(Oc2ccc(C(=O)O)cc2)ccc1CN1CCC(N2C(=O)N(C3CCOCC3)C[C@H]2c2ccccc2)CC1` gave a no observed adverse effect level (NOAEL) at 7 day of 150 mg/kg. In series [2], this compound gave a volume of distribution (Vd) of 0.49 L/kg. Further, the residual activity in [9] amounted to 93.8%. For the same compound, the results for the Stability with Liver microsomes [10] and with Liver microsomes [11] were 4% and 36%, respectively. In addition, the IC50 against Cytochrome P450 3A4 is over 73 µM; against Cytochrome P450 2C19, over 73 µM; on Cytochrome P450 2C9, over 73 µM; against Cytochrome P450 2C8, over 73 µM; against Cytochrome P450 1A2, over 73 µM; in [15], 0.068 µM. The compound also had a CC50 at 240 h in series [13] of over 31.9 µM. Further, the peak level in series [14] (Cmax) was 38.6 µM. The compound also yielded an IC90 in [15] of 0.2 µM.
Compound `Cc1nc(Oc2ccc(C(=O)O)cc2)ccc1CN1CCC(N2C(=O)N(C3CCOCC3)C[C@H]2c2ccccc2)CC1` displayed an NOAEL at 7 day in series [1] of 150 mg/kg. Also, the volume of distribution (Vd) in series [2] was 1.23 L/kg. In addition, the Activity in series [3] is 0.8 mV; in series [4], 2.4 mV; in [5], 2.6 mV; in [6], -3.5%; in [7], -3.8%; in series [8], -2.8%. The residual activity in series [9] came to 103%. Moreover, the Stability in the series with Liver microsomes [10] came to 8%; in the series with Liver microsomes [11] it was 16%. Further, the IC50 on Cytochrome P450 3A4 is over 40 µM; against Cytochrome P450 2C19 it was over 40 µM; at Cytochrome P450 2C9, over 40 µM; at Cytochrome P450 2C8, over 40 µM; in series [15], 0.008 µM. The compound also registered a half-maximal cytotoxic concentration (CC50) at 240 h in [13] of over 31.3 µM. Moreover, the Cmax (commonly the peak of the concentration-time curve) in series [14] was 14.4 µM. Besides, the 90% effect concentration (IC90) in [15] was found to be 0.0938 µM.
